# Lmaj promast: Leishmania major promastigote growth inhibition, primary screen. Leishmania major promastigotes, resazurin fluorescence viability. inhibition, % at 10 µM. 200,000 compounds, 9% hits;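 note: promastigotes grown with compound for 44 hours at 28 °C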
# DTT redox prof: compounds producing H2O2 with reducing agent – biochemical, NIH compound library profiling, artefact control for MLSCN library redox annotation, primary screen | 200,000 compounds, 0.03% hits | activation, % at 10 µM | DTT-dependent redox cycling H2O2, phenol red/HRP absorbance; 100% = 100 µM peroxide control, 0% = buffer;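 active = activation of at least 50% relative to the plate's high and low controls in the primary single-dose screen; inactive = activation below 50%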;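 note: compound incubated with DTT at 0.8 mM final as the reducing agent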
# G6PDH CS: L. mesenteroides G6PDH inhibitors, counter-screen for G6PDH-coupled screening assays, biochemical, Leuconostoc mesenteroides enzyme; inhibition, % at 5 µM; 200,000 compounds, 0.12% hits; AID 1020, 2008; Purified L. mesenteroides G6PDH, diaphorase/resazurin coupled fluorescence, 45 min
# Diaphorase act: compounds boosting diaphorase resazurin reduction – biochemical, uHTS, resorufin fluorescence, counter-screen for diaphorase-coupled primary assays, primary screen; Diaphorase/resazurin coupled assay, 16 min; stronger effect = higher value; 1 = vehicle wells, 0 = NADH-free wells; 190,000 compounds, 0.005% hits; activation factor at 20 µM;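 active = diaphorase activity raised at least twofold by the compound at 20 µM; inactive = activation factor below 2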
#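 test system = bacterial diaphorase enzyme (C. kluyveri) | quantity = enzyme 0.07 U/mL final | reagent = NADH substrate 0.114 mM plus resazurin dye 0.1 mM, final | incubation = 16 min enzyme reaction, ambient temperature | buffer or medium = HEPES pH 7.4 buffer with MgCl2 and Tween 20 | signal = fluorescence of resorufin, 544 nm excitation, 590 nm emission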
# PfG6PD inh: PfG6PD enzyme inhibitors, primary screen, biochemical, fluorescence intensity, uHTS. PfGluPho enzyme, NADPH resazurin-diaphorase fluorescence. inhibition, % at 20 µM. 350,000 compounds, 0.78% hits;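 active = inhibition reaching at least a set limit at 20 µM in the primary screen, cut at about 59% in these data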
# Diaphorase inh: diaphorase inhibitors and chemical oxidizers, primary screen, counter-screen for diaphorase-coupled primary assays, biochemical, uHTS, resorufin fluorescence; inhibition, % at 20 µM; AID 1217, 2008; diaphorase resazurin-to-resorufin fluorescence, NADH, 16 min; bacterial (C. kluyveri) enzyme, not human; 190,000 compounds, 0.69% hits;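 active = primary screen inhibition at 20 µM above a set limit, cut at about 50% in these data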
#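 material = Clostridium kluyveri diaphorase enzyme | amount = 0.14 U/mL diaphorase, enzyme working solution | schedule = incubation 16 min, room temperature | detection = fluorescence of resorufin formed from resazurin, Ex 544/Em 590 nm | benchmarks = positive control minus NADH, DMSO neutral control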
# A number is an active result; – = inactive; · = not tested or not shown. The sample as a whole holds a higher share of hits than the screen did. Cut-off read from the data, not from the text of the source, unless noted: active = inhibition above about 50%; inactive = the rest.
SMILES,Lmaj promast,DTT redox prof,G6PDH CS,Diaphorase act,PfG6PD inh,Diaphorase inh
CCc1ccc(OC(C)C(=O)Nc2ccc(S(=O)(=O)Nc3nccs3)cc2)cc1 (stereo not drawn),·,·,·,·,–,·
O=C(Cc1ccccc1)c1c[nH]c(C(=O)C(Cl)(Cl)Cl)c1,·,·,·,·,–,·
COc1ccc(C(=O)/C=C/C(=O)N(Cc2ccccc2OC)C(C(=O)NC2CCCCC2)c2ccncc2)c(O)c1 (stereo not drawn),99,–,–,–,–,–
Cc1ccc(S(=O)(=O)NCCCN2CCOCC2)cc1C,88.5,–,–,–,–,–
COC(=O)C1CC2=C(CCC2=O)N(c2ccccc2)C1=O (stereo not drawn),·,·,·,·,–,·
Cc1ccc2nc(NC(=O)CCCc3nc4ccccc4s3)sc2c1,91,–,–,–,–,–
COc1ccc(CNCc2ccco2)cc1OCc1ccccc1,100,–,–,–,–,–
Cc1cc(C(=O)c2ccccc2)c(NC(=O)CCl)s1,100,–,–,–,–,–
CN(C(=O)COC(=O)c1ccccc1SCC(=O)NC1CCCCCCC1)C1CCS(=O)(=O)C1 (stereo not drawn),–,–,–,–,–,–
CCOC(=O)c1cc(-c2ccccc2)sc1NC(=O)COC(=O)c1cccc(S(N)(=O)=O)c1,–,–,–,–,–,–
CCCCn1c(=N)n(CC(O)COc2cccc(C)c2)c2ccccc21 (stereo not drawn),100,–,–,–,–,–
COc1cc2cc(CCCOC(=O)c3ccc(C(F)(F)F)cc3)oc(=O)c2cc1OC,·,·,·,·,–,·
Cc1cc(C(=O)CCl)c(C)n1CCc1ccccc1,100.3,–,–,–,–,–
CC1CCCN(C(=O)c2ccc(NC(=O)CC3SC(N4CCCC4)=NC3=O)cc2)C1 (stereo not drawn),·,·,·,·,–,·
CC(C)[C@H](NS(=O)(=O)c1ccccc1)C(=O)OCc1cc([N+](=O)[O-])cc2c1OCOC2,·,·,·,·,–,·
O=S(=O)(NCc1cc(-c2ccccc2Cl)no1)c1ccccc1,79.1,–,–,–,–,–
CCCCC(=O)NC(c1ccccc1)c1ccc2cccnc2c1O (stereo not drawn),·,·,·,·,–,·
CCOC(=O)CCCNC(=O)COC(=O)c1cccc(F)c1,–,–,–,–,–,–
Cc1cc(C)c(S(=O)(=O)c2ccccc2C)c(SCC(C)C)n1,92,–,–,–,–,–
O=C(Cn1cnc2c(nnn2Cc2ccccc2)c1=O)N1CCCc2ccccc21,–,–,–,–,–,–
CC(=O)Oc1ccc2c(C)cc(=O)[nH]c2c1,–,–,–,–,–,–
O=S(=O)(c1ccccc1)c1nc(-c2cccs2)oc1NCC1CCCO1 (stereo not drawn),85.6,–,–,–,–,–
CCOC(=O)C1(CC2CC2)CCN(Cc2ccc(C(=O)OC)cc2)CC1,92,–,–,·,–,·
Cc1cc2ccccn2c1C(=O)Nc1ccccc1,–,–,–,–,–,–
CC(=O)c1ccc(OCC(O)CN2CCN(CCN3C(=O)c4cccc5cccc(c45)C3=O)CC2)cc1 (stereo not drawn),91,–,–,–,–,–
SMILES,Lmaj promast,DTT redox prof,G6PDH CS,Diaphorase act,PfG6PD inh,Diaphorase inh
N/C(=N\c1nc2c(c(=O)[nH]1)CCC2)Nc1ccccc1,72.6,–,–,–,–,–
COc1ccc(C(CC(=O)c2ccccc2)CC(=O)c2ccccc2)cc1,·,·,·,·,–,·
Cc1cc(C)cc(NC(=S)N2CCC(NC(=O)c3ccco3)CC2)c1,·,·,·,·,–,·
CCOC(=O)C1CCN(C(=O)c2ccc(S(=O)(=O)Nc3ccccc3Cl)cc2)CC1,·,·,·,·,–,·
COc1cc(CN2CCN(c3cccc(C)c3C)CC2)cc([N+](=O)[O-])c1O,71,–,–,–,–,–
O=C(Nc1ccccc1)C1=C[C@@H](c2ccc(Br)cc2)C[C@@H](OCCCCO)O1,–,–,–,–,–,63
O=C(O)c1cccc2cccnc12,–,–,–,–,–,–
O=C1C2C3C=CC(C4CC34)C2C(=O)N1/N=C/c1ccc(-c2ccc(Cl)cc2[N+](=O)[O-])o1 (stereo not drawn),59,–,–,–,–,–
CN(C)S(=O)(=O)c1ccc(C(=O)NCCN2C(=O)S/C(=C\c3cccnc3)C2=O)cc1,–,–,–,–,–,–
CSc1ccc(C(=S)N2CCN(CCO)CC2)cc1,74.7,–,–,–,–,–
CC(C)C(=O)NNC(=O)CSc1nc(C2CCCCC2)nc2ccccc12,–,–,–,–,–,–
Cc1ccc(C(=O)N[C@H](C(=O)Nc2cc(Cl)cc(Cl)c2)C(C)C)cc1,–,–,–,–,–,–
CCn1c(C)nnc1SCC(=O)NC1CCCC1,·,·,·,·,–,·
Cc1ccc(C2=NN3C(C2)c2ccccc2OC32C(=O)Nc3ccccc32)cc1 (stereo not drawn),100,–,–,–,–,–
CCOC(=O)[C@H]1[C@H]2COc3ccc(Br)cc3[C@H]2N2C(=O)CN(Cc3ccc(C)cc3)C(=O)[C@@]12C,·,·,·,·,–,·
CCn1c(SCC(=O)Nc2ccc(OC)c(OC)c2)nnc1-c1cnccn1,·,·,·,·,–,·
Oc1c(C(Nc2ccccn2)c2cccnc2)cc(Cl)c2cccnc12 (stereo not drawn),94,–,–,–,–,–
COc1ccc2cc3cc(C(=O)Nc4ccc5c(c4)OCCO5)oc3nc2c1,100,–,–,–,–,–
CCCCNC(=O)c1cc2c(-c3ccc(Cl)cc3)nn(C)c2s1,–,–,–,–,–,–
O=C(O)c1ccccc1-c1ccc(/C=c2\sc3nc4cc(Br)cnc4n3c2=O)o1,–,–,–,–,–,56
CCCC(=O)Nc1ccc2oc(-c3ccncc3)nc2c1,–,–,–,–,–,–
O=C(Nc1ccc(F)cc1)N1CCN2C(=O)c3ccccc3C12c1ccccc1 (stereo not drawn),–,–,–,–,–,–
COc1ccc(NC(=O)c2ccc(=O)[nH]c2)cc1S(=O)(=O)N1CCCCC1,56,–,–,–,·,–
CC(=O)NC1C(=O)N=C(SC(C)C(=O)Nc2cccc(Cl)c2)NC1=O (stereo not drawn),63,–,–,–,–,–
COc1cc2c(cc1OC)C(c1ccc(-c3ccc(Cl)cc3Cl)o1)=NCC2,–,–,–,–,–,–
Cc1nn(CC(=O)Nc2cccc(S(N)(=O)=O)c2)c(C)c1[N+](=O)[O-],63,–,–,–,–,–
CCCCC(=O)NC(=S)Nc1cccc(NC(=O)c2ccccc2)c1,98,–,–,–,–,–
Oc1c(C(Nc2cccc(C(F)(F)F)c2)c2cccnc2)ccc2cccnc12 (stereo not drawn),100,–,–,–,–,–
CC1CC(C)CN(C(=S)Nc2ccc(OC(F)F)cc2)C1 (stereo not drawn),85,–,–,–,–,–
Cc1ccc(N2CC(C(=O)O)CC2=O)cc1 (stereo not drawn),–,–,–,–,–,–
